Results as given in ChEMBL document CHEMBL5143761, “Aroylhydrazone Glycoconjugate Prochelators Exploit Glucose Transporter 1 (GLUT1) to Target Iron in Cancer Cells” (ACS Med Chem Lett, 2022).
Active and inactive are the calls of the source. The calls are words filed in the database; no cut-off is given here.

System: A2780
Experiment: Induction of apoptosis in human A2780 cells assessed as late apoptosis level at 20 uM incubated for 48 hrs by PI and FITC-Annexin V staining based flow cytometry
Assay type: functional
Conditions: not given
Outline: (§1)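 A2780 cells exposed to compound (20 μM) for 48 h. Cells then stained with FITC-Annexin V and propidium iodide and analysed by flow cytometry for early and late apoptotic fractions. Triplicate, mean ± standard deviation.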

Row | SMILES | Activity
1 | O=C(CCSSc1ccccc1/C=N/NC(=O)c1ccccc1)OC[C@H]1OC(O)C[C@@H](O)[C@@H]1O (stereo partly drawn) | 20%
2 | O=C(N/N=C/c1ccccc1O)c1ccncc1 [SALINAZID] | 38%
3 | OC[C@H]1OC(O)C[C@@H](O)[C@@H]1O (stereo partly drawn) | 3.4%

System: not listed separately
Experiment: Induction of intracellular iron sequestration in human A2780 cells at 20 uM by calcein based fluorescence assay
Conditions: not given

Row | SMILES | Activity
4 | O=C(CCSSc1ccccc1/C=N/NC(=O)c1ccccc1)N[C@H]1C(O)O[C@H](CO)[C@@H](O)[C@@H]1O (stereo partly drawn) | 20%
5 | O=C(CCSSc1ccccc1/C=N/NC(=O)c1ccccc1)OC[C@H]1OC(O)[C@H](O)[C@@H](O)[C@@H]1O (stereo partly drawn) | 20%
6 | O=C(CCSSc1ccccc1/C=N/NC(=O)c1ccccc1)OC[C@H]1OC(O)C[C@@H](O)[C@@H]1O (stereo partly drawn) | 20%
7 | COC(=O)CCSSc1ccccc1/C=N/NC(=O)c1ccccc1 | 20%

System: A2780
Experiment: Induction of apoptosis in human A2780 cells assessed as early apoptosis level at 20 uM incubated for 48 hrs by PI and FITC-Annexin V staining based flow cytometry
Assay type: functional
Conditions: not given
Outline: as §1

Row | SMILES | Activity
8 | O=C(CCSSc1ccccc1/C=N/NC(=O)c1ccccc1)N[C@H]1C(O)O[C@H](CO)[C@@H](O)[C@@H]1O (stereo partly drawn) | 5%
9 | O=C(CCSSc1ccccc1/C=N/NC(=O)c1ccccc1)OC[C@H]1OC(O)[C@H](O)[C@@H](O)[C@@H]1O (stereo partly drawn) | 5%
10 | O=C(CCSSc1ccccc1/C=N/NC(=O)c1ccccc1)OC[C@H]1OC(O)C[C@@H](O)[C@@H]1O (stereo partly drawn) | 5%
11 | O=C(N/N=C/c1ccccc1O)c1ccncc1 [SALINAZID] | 7.8%
12 | COC(=O)CCSSc1ccccc1/C=N/NC(=O)c1ccccc1 | 5%
13 | OC[C@H]1OC(O)C[C@@H](O)[C@@H]1O (stereo partly drawn) | 3.6%

System: MDA-MB-231
Experiment: Antiproliferative activity against human MDA-MB-231 cells ectopically overexpressing GLUT1 incubated for 72 hrs by MTT assay relative to normal cells
Assay type: functional, cell-based
Conditions: not given
Outline: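 MDA-MB-231 derivative line transduced to overexpress GLUT1 is compared with an isogenic control line transduced with the same vector expressing Turbo-635 fluorescent protein. GLUT1 levels were checked by Western blot. IC50 from MTT after 72 h. Triplicate, mean ± standard deviation.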

Row | SMILES | Activity
14 | O=C(CCSSc1ccccc1/C=N/NC(=O)c1ccccc1)N[C@H]1C(O)O[C@H](CO)[C@@H](O)[C@@H]1O (stereo partly drawn) | Active
15 | O=C(CCSSc1ccccc1/C=N/NC(=O)c1ccccc1)OC[C@H]1OC(O)[C@H](O)[C@@H](O)[C@@H]1O (stereo partly drawn) | Active
16 | O=C(CCSSc1ccccc1/C=N/NC(=O)c1ccccc1)OC[C@H]1OC(O)C[C@@H](O)[C@@H]1O (stereo partly drawn) | Active
17 | COC(=O)CCSSc1ccccc1/C=N/NC(=O)c1ccccc1 | Active

System: A2780
Experiment: Antiproliferative activity against human A2780 cells incubated for 72 hrs by MTT assay
Assay type: functional, cell-based
Conditions: A2780, 72 h
Outline: (§2)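 MTT assay after 72 h continuous exposure in MDA-MB-231 breast and A2780 ovarian cancer cells and MRC-5 normal lung fibroblasts. IC50 taken from the resulting dose–response.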

Row | SMILES | IC50
18 | O=C(CCSSc1ccccc1/C=N/NC(=O)c1ccccc1)N[C@H]1C(O)O[C@H](CO)[C@@H](O)[C@@H]1O (stereo partly drawn) | 5.3 µM
19 | O=C(CCSSc1ccccc1/C=N/NC(=O)c1ccccc1)OC[C@H]1OC(O)[C@H](O)[C@@H](O)[C@@H]1O (stereo partly drawn) | 5.2 µM
20 | O=C(CCSSc1ccccc1/C=N/NC(=O)c1ccccc1)OC[C@H]1OC(O)C[C@@H](O)[C@@H]1O (stereo partly drawn) | 2.5 µM
21 | COC(=O)CCSSc1ccccc1/C=N/NC(=O)c1ccccc1 | 2.1 µM
22 | CC(=O)N(O)CCCCCNC(=O)CCC(=O)N(O)CCCCCNC(=O)CCC(=O)N(O)CCCCCN [DEFEROXAMINE] | 3.5 µM

System: not listed separately
Experiment: Antiproliferative activity against human MRC5 cells incubated for 72 hrs by MTT assay
Assay type: toxicity, cell-based
Conditions: not given
Outline: as §2

Row | SMILES | IC50 at 72 h
23 | O=C(CCSSc1ccccc1/C=N/NC(=O)c1ccccc1)N[C@H]1C(O)O[C@H](CO)[C@@H](O)[C@@H]1O (stereo partly drawn) | 33 µM
24 | O=C(CCSSc1ccccc1/C=N/NC(=O)c1ccccc1)OC[C@H]1OC(O)[C@H](O)[C@@H](O)[C@@H]1O (stereo partly drawn) | 26 µM
25 | O=C(CCSSc1ccccc1/C=N/NC(=O)c1ccccc1)OC[C@H]1OC(O)C[C@@H](O)[C@@H]1O (stereo partly drawn) | 29 µM
26 | COC(=O)CCSSc1ccccc1/C=N/NC(=O)c1ccccc1 | 12 µM
27 | CC(=O)N(O)CCCCCNC(=O)CCC(=O)N(O)CCCCCNC(=O)CCC(=O)N(O)CCCCCN [DEFEROXAMINE] | 9 µM

System: A2780
Experiment: Antiproliferative activity against human A2780 cells incubated for 72 hrs in presence of 12.5 uM GLUT1 inhibitor phloretin by MTT assay
Assay type: functional, cell-based
Conditions: not given
Outline: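 A2780 cells given test compound together with the GLUT1 inhibitor phloretin (12.5 μM) for 72 h. Read-out by MTT, giving IC50. Triplicate runs, reported as mean ± standard deviation.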

Row | SMILES | inhibition
28 | COC(=O)CCSSc1ccccc1/C=N/NC(=O)c1ccccc1 | Active

System: MDA-MB-231
Experiment: Antiproliferative activity against human MDA-MB-231 cells incubated for 72 hrs by MTT assay
Assay type: functional, cell-based
Conditions: MDA-MB-231, 72 h
Outline: as §2

Row | SMILES | IC50
29 | O=C(CCSSc1ccccc1/C=N/NC(=O)c1ccccc1)N[C@H]1C(O)O[C@H](CO)[C@@H](O)[C@@H]1O (stereo partly drawn) | 17 µM
30 | O=C(CCSSc1ccccc1/C=N/NC(=O)c1ccccc1)OC[C@H]1OC(O)[C@H](O)[C@@H](O)[C@@H]1O (stereo partly drawn) | 17 µM
31 | O=C(CCSSc1ccccc1/C=N/NC(=O)c1ccccc1)OC[C@H]1OC(O)C[C@@H](O)[C@@H]1O (stereo partly drawn) | 22 µM
32 | COC(=O)CCSSc1ccccc1/C=N/NC(=O)c1ccccc1 | 12 µM
33 | CC(=O)N(O)CCCCCNC(=O)CCC(=O)N(O)CCCCCNC(=O)CCC(=O)N(O)CCCCCN [DEFEROXAMINE] | 6.1 µM

System: not listed separately
Experiment: Ratio of IC50 for antiproliferative activity against human A2780 cells incubated for 72 hrs in presence of 12.5 uM GLUT1 inhibitor phloretin by MTT assay to IC50 antiproliferative activity against human A2780 cells incubated for 72 hrs in absence of 12.5 uM GLUT1 inhibitor phloretin by MTT assay
Assay type: functional
Conditions: not given
Outline: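 A2780 ovarian cancer cells were treated for 72 h with compound, either alone or coincubated with the GLUT1 inhibitor phloretin at 12.5 μM. Viability was read by MTT assay. IC50 values were determined in triplicate under each condition and reported as averages ± standard deviation. The value is the IC50 with phloretin relative to the IC50 without it.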

Row | SMILES | Ratio IC50
34 | O=C(CCSSc1ccccc1/C=N/NC(=O)c1ccccc1)OC[C@H]1OC(O)C[C@@H](O)[C@@H]1O (stereo partly drawn) | >5

System: not listed separately
Experiment: (§3) Inhibition of cellular uptake of fluorescent glucose 2-NBDG in human A2780 cells at 50 uM incubated for 20 mins by flow cytometry
Assay type: functional
Parameters: scale not given: the % may be the effect or the level left
Conditions: not given
Outline: (§4)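 A2780 cells held 12 h in glucose-free medium. They were then coincubated for 20 min with compound (50 μM) and 2-NBDG (100 μM) in growth medium with 1 g/L D-glucose. 2-NBDG uptake was read as flow-cytometric fluorescence, with phloretin (50 μM) as positive control. Triplicate, mean ± standard deviation.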

Row | SMILES | Activity
35 | O=C(CCSSc1ccccc1/C=N/NC(=O)c1ccccc1)N[C@H]1C(O)O[C@H](CO)[C@@H](O)[C@@H]1O (stereo partly drawn) | >20%
36 | O=C(CCSSc1ccccc1/C=N/NC(=O)c1ccccc1)OC[C@H]1OC(O)[C@H](O)[C@@H](O)[C@@H]1O (stereo partly drawn) | >20%
37 | O=C(CCSSc1ccccc1/C=N/NC(=O)c1ccccc1)OC[C@H]1OC(O)C[C@@H](O)[C@@H]1O (stereo partly drawn) | >20%

System: A2780
Experiment: as §3
Assay type: functional
Conditions: not given
Outline: as §4

Row | SMILES | inhibition
38 | O=C(CCc1ccc(O)cc1)c1c(O)cc(O)cc1O | Active
